In ChEMBL document CHEMBL4152304, “Design, synthesis and anticancer activity of fluorocyclopentenyl-purines and - pyrimidines” (Eur J Med Chem, 2018) one finds IC50 data, which are given here for 17 compounds.

Molecules are shown by their SMILES.

What all share (type): functional, cell-based
Assay [1] relates to PC-3. The assay can be described thus: Cytotoxicity against human PC3 cells assessed as decrease in cell viability after 72 hrs by SRB assay. Conditions: PC-3, 72 h. A digest of the protocol: (§1)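 Cells from the Korean Cell Line Bank were grown in RPMI 1640 with 10% FBS and penicillin/streptomycin/amphotericin B at 37 °C under 5% CO2. They were seeded at 5 × 10^4 cells/mL and exposed to a range of compound concentrations for 72 h. Cells were fixed in 10% TCA and stained with 0.4% SRB in 1% acetic acid. Dye was dissolved in 10 mM Tris (pH 10.0) and read at A515. Viability is relative to vehicle; IC50 by nonlinear regression.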

For assay [2], the system named is MDA-MB-231. Description: Cytotoxicity against human MDA-MB-231 cells assessed as decrease in cell viability after 72 hrs by SRB assay. As to conditions: MDA-MB-231, 72 h. In a few lines: (§2)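 Maintained in DMEM with 10% FBS and penicillin/streptomycin/amphotericin B at 37 °C in humidified 5% CO2; cell lines from the Korean Cell Line Bank. Plated at 5 × 10^4 cells/mL and treated with various concentrations for 72 h. Then 10% TCA fixation, 0.4% SRB staining in 1% acetic acid, solubilisation in 10 mM Tris pH 10.0 and absorbance at 515 nm. Viability is versus vehicle control; IC50 from nonlinear regression.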
For orientation: In SRB staining, fixed cells bind dye roughly in proportion to their protein.

Assay [3] deals with HCT-116. Description: Cytotoxicity against human HCT116 cells assessed as decrease in cell viability after 72 hrs by SRB assay. As to conditions: HCT-116, 72 h. A digest of the protocol:
as §1

For assay [4], the system named is SNU-638. The assay can be described thus: Cytotoxicity against human SNU638 cells assessed as decrease in cell viability after 72 hrs by SRB assay. Conditions: SNU-638, 72 h. A digest of the protocol: as §1
The test system of assay [5] is SK-HEP1. The assay can be described thus: Cytotoxicity against human SKHEP1 cells assessed as decrease in cell viability after 72 hrs by SRB assay. As to conditions: SK-HEP1, 72 h. A digest of the protocol:
as §2

For assay [6], the system named is A549. The assay can be described thus: Cytotoxicity against human A549 cells assessed as decrease in cell viability after 72 hrs by SRB assay. Conditions: A549, 72 h. A digest of the protocol:
as §1

With `OCC1=C(F)[C@@H](n2cnc3c(NC4CC4)ncnc32)[C@H](O)[C@@H]1O`, the IC50 in assay [1], in assay [2], in assay [3], in assay [4], in assay [5] and in assay [6] was greater than 100 µM throughout.

Turning to `Nc1nc(=O)n([C@@H]2C(F)=C(CO)[C@@H](O)[C@H]2O)cc1F`, the IC50 in assay [1], in assay [2], in assay [3], in assay [4], in assay [5] and in assay [6] was greater than 100 µM throughout.

Regarding `Nc1nc(O)c2ncn([C@@H]3C(F)=C(CO)[C@@H](O)[C@H]3O)c2n1`, the IC50 in assay [1], in assay [2], in assay [3], in assay [4], in assay [5] and in assay [6] was greater than 100 µM in each case.

Regarding `Nc1nc(=O)n([C@@H]2C(F)=C(CO)[C@@H](O)[C@H]2O)cc1Br`, the IC50 in assay [1], in assay [2], in assay [3], in assay [4], in assay [5] and in assay [6] was greater than 100 µM in each case.

Consider `OCC1=C(F)[C@@H](n2cnc3c(O)ncnc32)[C@H](O)[C@@H]1O`, for which the IC50 in assay [1], in assay [2], in assay [3], in assay [4], in assay [5] and in assay [6] was greater than 100 µM throughout.

Consider `O=c1nc(O)c(Br)cn1[C@@H]1C(F)=C(CO)[C@@H](O)[C@H]1O`, for which the IC50 was 32 µM in assay [1]; 44 µM in assay [2]; 33.1 µM in assay [3]; 32 µM in assay [4]; 75 µM in assay [5]; greater than 100 µM in assay [6].

On to `O=c1nc(O)c(Cl)cn1[C@@H]1C(F)=C(CO)[C@@H](O)[C@H]1O`, for which the IC50 in assay [1] was 61.9 µM; in assay [2], greater than 100 µM; in assay [3] it was greater than 100 µM; in assay [4] it was 86.8 µM; in assay [5] it was greater than 100 µM; in assay [6], greater than 100 µM.

Regarding `CC(C)OC(=O)[C@H](C)N[P@](=O)(OCC1=C(F)[C@@H](n2cnc3c(N)ncnc32)[C@H](O)[C@@H]1O)Oc1ccccc1`, the IC50 was found to be 10.5 µM in assay [1]; 18.4 µM in assay [2]; 4.57 µM in assay [3]; 3.05 µM in assay [4]; 24 µM in assay [5]; 18.6 µM in assay [6].

As for `Nc1nc(=O)n([C@@H]2C(F)=C(CO)[C@@H](O)[C@H]2O)cc1I`, the IC50 in assay [1] is 82.9 µM; in assay [2] it was 79.8 µM; in assay [3], 99.8 µM; in assay [4], 83.7 µM; in assay [5], greater than 100 µM; in assay [6], greater than 100 µM.

As to `Nc1nc(N)c2ncn([C@@H]3C(F)=C(CO)[C@@H](O)[C@H]3O)c2n1`, the IC50 in assay [1] is greater than 100 µM; in assay [2], 22.8 µM; in assay [3], 21.9 µM; in assay [4], 32.2 µM; in assay [5], greater than 100 µM; in assay [6], 85.4 µM.

`CNc1ncnc2c1ncn2[C@@H]1C(F)=C(CO)[C@@H](O)[C@H]1O`: the half-maximal inhibitory concentration (IC50) is 15.3 µM in assay [1]; 8.05 µM in assay [2]; 2.14 µM in assay [3]; 2.28 µM in assay [4]; 2.76 µM in assay [5]; 2.39 µM in assay [6].

Turning to `Nc1nc(=O)n([C@@H]2C(F)=C(CO)[C@@H](O)[C@H]2O)cc1Cl`, the IC50 in assay [1], in assay [2], in assay [3], in assay [4], in assay [5] and in assay [6] was greater than 100 µM in each case.

With `O=c1nc(O)c(F)cn1[C@@H]1C(F)=C(CO)[C@@H](O)[C@H]1O`, the half-inhibitory concentration (IC50) is 43.7 µM in assay [1]; 67.7 µM in assay [2]; 52.3 µM in assay [3]; 27.8 µM in assay [4]; 71.6 µM in assay [5]; greater than 100 µM in assay [6].

For the compound `O=c1nc(O)c(I)cn1[C@@H]1C(F)=C(CO)[C@@H](O)[C@H]1O`, the IC50 is 46.4 µM in assay [1]; 55.1 µM in assay [2]; 84.5 µM in assay [3]; 70.2 µM in assay [4]; greater than 100 µM in assay [5]; greater than 100 µM in assay [6].

As for `Nc1nc(NC2CC2)c2ncn([C@@H]3C(F)=C(CO)[C@@H](O)[C@H]3O)c2n1`, the IC50 in assay [1], in assay [2], in assay [3], in assay [4], in assay [5] and in assay [6] was greater than 100 µM throughout.

In the case of `Nc1ccn([C@@H]2O[C@H](CO)[C@@H](O)[C@@H]2O)c(=O)n1` [CYTARABINE], the IC50 in assay [1] is 48.4 µM; in assay [2], 10.5 µM; in assay [3] it was 4.4 µM; in assay [4], 1.08 µM; in assay [5], 1.8 µM; in assay [6], 1.75 µM.

For `Nc1ncnc2c1ncn2[C@@H]1C=C(CO)[C@@H](O)[C@H]1O` [NEOPLANOCIN A], the IC50 in assay [1] turned out to be 2.14 µM; in assay [2], 0.86 µM; in assay [3], 1.45 µM; in assay [4], 0.82 µM; in assay [5] it was 2.36 µM; in assay [6], 2.16 µM.

The IC50 is the concentration that inhibits the measured activity by half.
